Assays:
[1] = Drug excretion in urine of male Sprague-Dawley rat at 15 mg/kg, po administered as single dose by liquid scintillation counting; type: ADME, organism-based; design: dose 15 mg/kg, dosed compound name [14C]Sunitinib, route oral; conditions: in vivo
[2] = Drug excretion in feces of female Sprague-Dawley rat at 5 mg/kg, iv administered as single dose by liquid scintillation counting; type: ADME, organism-based; design: dose 5 mg/kg, dosed compound name [14C]Sunitinib, route intravenous; conditions: in vivo
[3] = Drug excretion in urine of female Sprague-Dawley rat at 5 mg/kg, iv administered as single dose by liquid scintillation counting; type: ADME, organism-based; design: dose 5 mg/kg, dosed compound name [14C]Sunitinib, route intravenous; conditions: in vivo
[4] = Drug excretion in feces of female cynomolgus monkey at 6 mg/kg, po administered as single dose by liquid scintillation counting; type: ADME, organism-based, Macaca fascicularis; design: dose 6 mg/kg, dosed compound name [14C]Sunitinib, route oral; conditions: in vivo
[5] = AUC (0 to infinity) in female Sprague-Dawley rat plasma at 15 mg/kg, po administered as single dose by LC/MS/MS analysis; type: ADME, organism-based; design: time infinity, dose 15 mg/kg, dosed compound name [14C]Sunitinib, route oral
Outline: (§1)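 Single dose of [14C]sunitinib L-malate as free base, 50 µCi/kg. IV dose was 5 mg/kg by tail vein in 5 females. Oral dose was 15 mg/kg by gavage in 3 females and 3 males. Total radioactivity was by scintillation counting. […] Cmax was read from raw data, t½ by log-linear regression, AUC by linear trapezoidal rule.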

[6] = Apparent terminal half life in female Sprague-Dawley rat plasma at 15 mg/kg, po administered as single dose by LC/MS/MS analysis; type: ADME, organism-based; design: dose 15 mg/kg, dosed compound name [14C]Sunitinib, route oral; conditions: read-out: t1/2 lambda z (converted); outline: as §1
[7] = Cmax in male Sprague-Dawley rat plasma at 15 mg/kg, po administered as single dose by LC/MS/MS analysis; type: ADME, organism-based; design: dose 15 mg/kg, dosed compound name [14C]Sunitinib, route oral; outline: as §1
[8] = Tmax in male Sprague-Dawley rat plasma at 15 mg/kg, po administered as single dose by LC/MS/MS analysis; type: ADME, organism-based; design: dose 15 mg/kg, dosed compound name [14C]Sunitinib, route oral
[9] = AUC (0 to infinity) in male Sprague-Dawley rat plasma at 15 mg/kg, po administered as single dose by LC/MS/MS analysis; type: ADME, organism-based; design: time infinity, dose 15 mg/kg, dosed compound name [14C]Sunitinib, route oral; outline: as §1
[10] = Apparent terminal half life in male Sprague-Dawley rat plasma at 15 mg/kg, po administered as single dose by LC/MS/MS analysis; type: ADME, organism-based; design: dose 15 mg/kg, dosed compound name [14C]Sunitinib, route oral; conditions: read-out: t1/2 lambda z (converted); outline: as §1
[11] = Cmax in female Sprague-Dawley rat plasma at 5 mg/kg, iv administered as single dose by LC/MS/MS analysis; type: ADME, organism-based; design: dose 5 mg/kg, dosed compound name [14C]Sunitinib, route intravenous; outline: as §1
[12] = AUC (0 to infinity) in female Sprague-Dawley rat plasma at 5 mg/kg, iv administered as single dose by LC/MS/MS analysis; type: ADME, organism-based; design: time infinity, dose 5 mg/kg, dosed compound name [14C]Sunitinib, route intravenous; outline: as §1
[13] = Apparent terminal half life in female Sprague-Dawley rat plasma at 5 mg/kg, iv administered as single dose by LC/MS/MS analysis; type: ADME, organism-based; design: dose 5 mg/kg, dosed compound name [14C]Sunitinib, route intravenous; conditions: read-out: t1/2 lambda z (converted); outline: as §1
[14] = Clearance in female Sprague-Dawley rat plasma at 5 mg/kg, iv administered as single dose by LC/MS/MS analysis; type: ADME, organism-based; design: dose 5 mg/kg, dosed compound name [14C]Sunitinib, route intravenous
Outline: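 Female rats (5) were given a single tail-vein bolus of [14C]sunitinib L-malate at 5 mg/kg free base (50 µCi/kg). […] Parameters were noncompartmental, with AUC by the linear trapezoidal rule.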

[15] = Volume of distribution at steady state in female Sprague-Dawley rat plasma at 5 mg/kg, iv administered as single dose by LC/MS/MS analysis; type: ADME, organism-based; design: dose 5 mg/kg, dosed compound name [14C]Sunitinib, route intravenous; conditions: read-out: Vdss
[16] = Cmax in human plasma at 50 mg, po administered as single dose by LC/MS/MS analysis; type: ADME, organism-based; design: dose 50 mg, route oral, dosed compound name [14C]Sunitinib
Outline: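 This was an open-label, single-dose, single-centre phase I study in eight male subjects. Each received one oral 50 mg dose of [14C]sunitinib (100 µCi). Plasma sunitinib was measured by a validated LC-MS-MS method. Cmax was read directly from the raw concentration–time data.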

[17] = Tmax in human plasma at 50 mg, po administered as single dose by LC/MS/MS analysis; type: ADME, organism-based; design: dosed compound name [14C]Sunitinib
[18] = AUC (0 to infinity) in human plasma at 50 mg, po administered as single dose by LC/MS/MS analysis; type: ADME, organism-based; design: dose 50 mg, route oral, time infinity, dosed compound name [14C]Sunitinib
Outline: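 Open-label phase I study in 8 subjects given one 50 mg oral dose of [14C]sunitinib (100 µCi). Plasma total radioactivity was counted by scintillation on triplicate 0.25 mL aliquots. Sunitinib was quantified by LC-MS-MS. Noncompartmental analysis: Cmax read directly, terminal t½ = ln(2)/slope of the log-concentration regression, AUC by linear trapezoidal rule to the last detectable concentration.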

[19] = Terminal half life in human plasma at 50 mg, po administered as single dose by LC/MS/MS analysis; type: ADME, organism-based; design: dosed compound name [14C]Sunitinib; conditions: read-out: beta t1/2 (converted)
[20] = Apparent oral clearance in human plasma at 50 mg, po administered as single dose by LC/MS/MS analysis; type: ADME, organism-based; design: dosed compound name [14C]Sunitinib
[21] = Cmax in female cynomolgus monkey plasma at 6 mg/kg, po administered as single dose by LC/MS/MS analysis; type: ADME, organism-based, Macaca fascicularis; design: dose 6 mg/kg, dosed compound name [14C]Sunitinib, route oral
Outline: (§2)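 Cynomolgus monkeys were given a single oral gavage of [14C]sunitinib L-malate at 6 mg/kg (37 µCi/kg). Heparinized femoral-vein blood was taken at pre-dose and 0.5–336 h. […] Cmax was read directly from the raw concentration data.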

[22] = Tmax in female cynomolgus monkey plasma at 6 mg/kg, po administered as single dose by LC/MS/MS analysis; type: ADME, organism-based, Macaca fascicularis; design: dose 6 mg/kg, dosed compound name [14C]Sunitinib, route oral
[23] = AUC (0 to infinity) in female cynomolgus monkey plasma at 6 mg/kg, po administered as single dose by LC/MS/MS analysis; type: ADME, organism-based, Macaca fascicularis; design: time infinity, dose 6 mg/kg, dosed compound name [14C]Sunitinib, route oral
Outline: (§3)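 Cynomolgus monkeys of both sexes received one oral gavage of [14C]sunitinib L-malate at 6 mg/kg (37 µCi/kg). Femoral-vein blood was taken into heparin from 0.5 to 336 h. Plasma was kept cold and protected from light, then stored at -80 °C. Total radioactivity was by scintillation counting and sunitinib by methanol-extraction LC-MS-MS. Cmax was from raw data, t½ from the log-linear terminal slope, AUC(0-∞) by linear trapezoidal rule.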

[24] = Terminal half life in female cynomolgus monkey plasma at 6 mg/kg, po administered as single dose by LC/MS/MS analysis; type: ADME, organism-based, Macaca fascicularis; design: dose 6 mg/kg, dosed compound name [14C]Sunitinib, route oral; conditions: read-out: beta t1/2 (converted)
[25] = Cmax in male cynomolgus monkey plasma at 6 mg/kg, po administered as single dose by LC/MS/MS analysis; type: ADME, organism-based, Macaca fascicularis; design: dose 6 mg/kg, dosed compound name [14C]Sunitinib, route oral; outline: as §2
[26] = Tmax in male cynomolgus monkey plasma at 6 mg/kg, po administered as single dose by LC/MS/MS analysis; type: ADME, organism-based, Macaca fascicularis; design: dose 6 mg/kg, dosed compound name [14C]Sunitinib, route oral
[27] = AUC (0 to infinity) in male cynomolgus monkey plasma at 6 mg/kg, po administered as single dose by LC/MS/MS analysis; type: ADME, organism-based, Macaca fascicularis; design: time infinity, dose 6 mg/kg, dosed compound name [14C]Sunitinib, route oral; outline: as §3
[28] = Terminal half life in male cynomolgus monkey plasma at 6 mg/kg, po administered as single dose by LC/MS/MS analysis; type: ADME, organism-based, Macaca fascicularis; design: dose 6 mg/kg, dosed compound name [14C]Sunitinib, route oral; conditions: read-out: beta t1/2 (converted)
[29] = Retention time of compound by LC/MS/MS analysis; type: physicochemical; design: dosed compound name [14C]Sunitinib
[30] = Cmax in female Sprague-Dawley rat plasma at 15 mg/kg, po administered as single dose by LC/MS/MS analysis; type: ADME, organism-based; design: dose 15 mg/kg, dosed compound name [14C]Sunitinib, route oral; outline: as §1
[31] = Tmax in female Sprague-Dawley rat plasma at 15 mg/kg, po administered as single dose by LC/MS/MS analysis; type: ADME, organism-based; design: dose 15 mg/kg, dosed compound name [14C]Sunitinib, route oral
[32] = Drug excretion in urine of female cynomolgus monkey at 6 mg/kg, po administered as single dose by liquid scintillation counting; type: ADME, organism-based, Macaca fascicularis; design: dose 6 mg/kg, dosed compound name [14C]Sunitinib, route oral; conditions: in vivo
[33] = Drug excretion in feces of male cynomolgus monkey at 6 mg/kg, po administered as single dose by liquid scintillation counting; type: ADME, organism-based, Macaca fascicularis; design: dose 6 mg/kg, dosed compound name [14C]Sunitinib, route oral; conditions: in vivo
[34] = Drug excretion in urine of male cynomolgus monkey at 6 mg/kg, po administered as single dose by liquid scintillation counting; type: ADME, organism-based, Macaca fascicularis; design: dose 6 mg/kg, dosed compound name [14C]Sunitinib, route oral; conditions: in vivo
[35] = Drug excretion in feces of female Sprague-Dawley rat at 15 mg/kg, po administered as single dose by liquid scintillation counting; type: ADME, organism-based; design: dose 15 mg/kg, dosed compound name [14C]Sunitinib, route oral; conditions: in vivo
[36] = Drug excretion in urine of female Sprague-Dawley rat at 15 mg/kg, po administered as single dose by liquid scintillation counting; type: ADME, organism-based; design: dose 15 mg/kg, dosed compound name [14C]Sunitinib, route oral; conditions: in vivo
[37] = Drug excretion in feces of male Sprague-Dawley rat at 15 mg/kg, po administered as single dose by liquid scintillation counting; type: ADME, organism-based; design: dose 15 mg/kg, dosed compound name [14C]Sunitinib, route oral; conditions: in vivo
[38] = Drug excretion in feces of human at 50 mg, po administered as single dose by liquid scintillation counting; conditions: in vivo
[39] = Drug excretion in urine of human at 50 mg, po administered as single dose by liquid scintillation counting; conditions: in vivo

Compound recovery [1]: 0.5%
Compound recovery [2]: 22.6%
Compound recovery [3]: 0.3%
Compound recovery [4]: 9.2%
AUC(0-inf) [5]: 24000 ng·h/mL
half-life [6]: 7.2 h
Cmax [7]: 963 ng/mL
Tmax [8]: 3 h
AUC(0-inf) [9]: 11800 ng·h/mL
half-life [10]: 8 h
Cmax [11]: 1820 ng/mL
AUC(0-inf) [12]: 7200 ng·h/mL
half-life [13]: 7.4 h
clearance [14]: 13 mL/min/kg
Vd [15]: 3.36 L/kg
Cmax [16]: 24.4 ng/mL
Tmax [17]: 8 h
AUC(0-inf) [18]: 1060 ng·h/mL
half-life [19]: 50.9 h
CL/F [20]: 832 mL/min
Cmax [21]: 83 ng/mL
Tmax [22]: 4 h
AUC(0-inf) [23]: 1100 ng·h/mL
half-life [24]: 16 h
Cmax [25]: 92 ng/mL
Tmax [26]: 5 h
AUC(0-inf) [27]: 1450 ng·h/mL
half-life [28]: 18 h
Retention_time [29]: 4 min
Cmax [30]: 1250 ng/mL
Tmax [31]: 4 h
Compound recovery [32]: 0.2%
Compound recovery [33]: 8.8%
Compound recovery [34]: 0.2%
Compound recovery [35]: 11.5%
Compound recovery [36]: 0.6%
Compound recovery [37]: 5.8%
Compound recovery [38]: 13.6%
Compound recovery [39]: 6.4%
Structure (SMILES): CCN(CC)CCNC(=O)c1c(C)[nH]c(/C=C2\C(=O)Nc3ccc(F)cc32)c1C [SUNITINIB]

From ChEMBL document CHEMBL3525900, “Pharmacokinetics, distribution, and metabolism of [14C]sunitinib in rats, monkeys, and humans” (Drug Metab Dispos, 2012)
